# Results from ChEMBL document CHEMBL3232782, “1,2,3,4,8,9,10,11-octahydrobenzo[j]phenanthridine-7,12-diones as new leads against Mycobacterium tuberculosis” (J Med Chem, 2014).
# Test system: Mycobacterium tuberculosis variant bovis
# Assay: Antimycobacterial activity against Mycobacterium bovis AN5 expressing luciferase assessed as growth inhibition after 6 days by luminometry
# Assay type: functional
# Details: AN5, 144 h
# Method in brief: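 Strains carried pSMT1 luxAB reporter plasmid. DMSO stocks 10 mM, serially diluted in 7H9 + 10% FCS, triplicate wells. Filtered bacterial suspension at 50 000 RLU/mL. Luminescence read after 6 days using 1% n-decanal substrate. […] Growth temperatures: M.tb 37 °C; M. avium and M. bovis 39 °C.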
row,SMILES,MIC
1,NNC(=O)c1ccncc1 [ISONIAZID],0.08 µM
2,CC(C)(C)C1CCc2ncc3c(c2C1)C(=O)C1=C(C3=O)C2CCC1C2 (centres undefined),0.78 µM
3,CCOC(=O)C1CCc2ncc3c(c2C1)C(=O)C1=C(C3=O)C2CCC1C2 (centres undefined),0.09 µM
4,CCOC(=O)C1CCc2ncc3c(c2C1)C(=O)C1=C(C3=O)C2CCC1CC2 (centres undefined),0.57 µM
